# PRMT1 FP inh: PRMT1 methyltransferase inhibitors, primary screen, biochemical, fluorescence polarization; Protein arginine N-methyltransferase 1 (Homo sapiens), Q99873; recombinant PRMT1, activity-based probe fluorescence polarization; inhibition, % at 2.79 µM; 370,000 compounds, 1.3% hits; AID 652257, 2013;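 active means inhibition above about 21% made by adding two undisclosed values, limit read from the data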
# HTRA1 inh: HTRA1 serine protease inhibitors, primary screen, biochemical, fluorescence polarization, HTS; Q92743; recombinant HTRA1, FP-rhodamine activity-based probe; inhibition, % at 5.96 µM; 340,000 compounds, 0.5% hits; in the data active means inhibition above about 36%
# Target sequence (Q92743 whole entry, looked up): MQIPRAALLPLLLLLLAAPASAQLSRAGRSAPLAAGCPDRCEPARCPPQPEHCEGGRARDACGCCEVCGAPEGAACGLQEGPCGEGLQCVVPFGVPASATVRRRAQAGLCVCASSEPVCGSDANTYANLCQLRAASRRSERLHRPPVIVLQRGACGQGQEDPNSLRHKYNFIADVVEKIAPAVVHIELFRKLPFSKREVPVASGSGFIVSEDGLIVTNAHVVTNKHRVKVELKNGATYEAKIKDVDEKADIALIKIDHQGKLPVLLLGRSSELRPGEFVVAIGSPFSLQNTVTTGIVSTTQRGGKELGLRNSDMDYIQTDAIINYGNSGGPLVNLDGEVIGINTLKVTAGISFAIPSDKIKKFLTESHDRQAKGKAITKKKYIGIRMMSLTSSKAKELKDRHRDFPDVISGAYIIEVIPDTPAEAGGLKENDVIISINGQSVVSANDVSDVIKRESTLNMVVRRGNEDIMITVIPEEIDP
# DAGLB inhibitor: DAGLB lipase inhibitors, primary screen, biochemical, fluorescence, HTS; 340,000 compounds, 0.059% hits; inhibition, % at 5.17 µM; Diacylglycerol lipase-beta (Homo sapiens), Q8NCG7; HEK293T DAGLB membrane lysate, EnzChek fluorogenic substrate; in the data active means inhibition above about 34%
# LEDGF integ inh: blockers of LEDGF/p75-dependent integrase strand transfer – biochemical, TR-FRET, high throughput, primary screen. TR-FRET IN-LEDGF/p75 DNA integration, Eu/Cy5. inhibition, % at 3.7 µM. 370,000 compounds, 0.64% hits. AID 743269, 2014;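 active means inhibition above the screen-wide mean plus 3 SD, cut at about 13% in these data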;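 further: signal is the Cy5 over europium emission ratio at 671 and 618 nm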
# mABHD4 FP: ABHD4 inhibitors, primary screen, biochemical, fluorescence polarization, mouse | inhibition, % at 8.92 µM | 370,000 compounds, 0.54% hits | purified mABHD4, FP-Rh probe fluorescence polarization | (Lyso)-N-acylphosphatidylethanolamine lipase (Mus musculus), Q8VD66;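 active means inhibition exceeding the mean over every tested compound plus 3 SD, cut at about 30% in these data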
#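 Assay system: mouse ABHD4 enzyme, wild type / Also added: fluorescent activity-based probe FP-Rh / Doses: single nominal dose of 8.92 µM, 0.89% DMSO final / Timing: 45 min compound pre-incubation plus 60 min probe step, 25 °C / Signal: FP readout, ex 525 nm / em 598 nm / Control set: S159A mutant/DMSO as 100%, compound-well median as 0%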
# rCAG RNA binder: binders of r(CAG) RNA repeats, primary screen, biochemical, fluorescence; r(CAG) RNA repeat, TO-PRO-1 dye displacement fluorescence; inhibition, % at 3 µM; 370,000 compounds, 1.3% hits; AID 651821, 2012;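 active means inhibition above the plate cutoff, the mean of all test compounds on that plate plus 3 SD, cut at about 35% in these data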;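 further: higher means more dye released from RNA so lower well fluorescence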
# DAGLB confirm: DAGLB lipase inhibitors, retest, confirmation, biochemical, fluorescence, HEK293T membranes; shares compounds with DAGLB inhibitor; inhibition, % at 5.17 µM; 190 compounds, 73% hits; HEK293T DAGLB membrane lysate, EnzChek fluorogenic substrate;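 active means mean inhibition over triplicate wells above a set limit taken from the primary lipase screen, cut at about 34% in these data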
# HTRA1 inh conf: HTRA1 protease inhibitors, retest, confirmation, biochemical, fluorescence polarization | AID 540248, 2011 | shares compounds with HTRA1 inh | 1,600 compounds, 66% hits | recombinant HTRA1, FP-rhodamine activity-based probe | inhibition, % at 5.96 µM;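 active means mean inhibition over three repeats above a set limit taken from the earlier primary screen, cut at about 37% in these data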;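 further: inhibitors block probe binding so polarization drops and inhibition rises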
# rCAG bind conf: small molecules binding CAG repeat RNA – biochemical, fluorescence, confirmation; inhibition, % at 3 µM; AID 652065, 2013; 4,300 compounds, 70% hits; r(CAG) RNA repeat, TO-PRO-1 dye displacement fluorescence; shares compounds with rCAG RNA binder;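 active means inhibition above a per-plate cutoff, the mean inhibition of sample wells plus 3 SD, cut at about 35% in these data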;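 further: loss of TO-PRO-1 fluorescence as compound displaces dye from 1x1 AA loop RNA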
# dCAG dye counter: displacement of TO-PRO-1 from CAG DNA duplex, counter-screen for rCAG RNA repeat binder project, biochemical, fluorescence, TO-PRO-1 dye, d(CAG) DNA oligo; inhibition, % at 3 µM; d(CAG) DNA oligo TO-PRO-1 dye displacement; 4,300 compounds, 94% hits; shares compounds with rCAG RNA binder;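 active means inhibition above its plate's cutoff, the mean test-well inhibition plus 3 SD, cut at about 4.8% in these data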;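 further: hits displace the dye from DNA and so lower well fluorescence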
# mABHD4 conf: ABHD4 inhibitors, retest, confirmation, biochemical, fluorescence polarization, mouse; shares compounds with mABHD4 FP; purified mABHD4, FP-Rh probe fluorescence polarization; inhibition, % at 8.92 µM; 1,800 compounds, 55% hits;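 active means mean inhibition across replicates above the hit cutoff set in the primary screen, cut at about 30% in these data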
# IN multimer act: HIV-1 IN multimer formation enhancers, counter-screen for LEDGF/p75 integration inhibitor project, biochemical, TR-FRET; 2,000 compounds, 17% hits; activation, % at 7.7 µM; shares compounds with LEDGF integ inh; TR-FRET HIV-1 integrase multimerization; AID 1053131, 2014; in the data active means activation above about 8.9%
# TRFRET interf: TR-FRET optical interference artefacts, confirmation, artefact control for LEDGF/p75-dependent integration inhibitor project, biochemical, HIV-1 IN multimerization; shares compounds with LEDGF integ inh; TR-FRET optical interference counterscreen; inhibition, % at 7.7 µM; 2,000 tested, under 10 active;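 active means inhibition above the mean over all tested compounds plus 3 SD, which no compound reached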
# IN-LEDGF confirm: inhibitors of HIV-1 IN-LEDGF/p75 DNA integration, confirmation, biochemical, TR-FRET; shares compounds with LEDGF integ inh; TR-FRET LEDGF/p75-dependent HIV-1 integration; inhibition, % at 3.7 µM; 2,000 compounds, 36% hits; AID 1053136, 2014; in the data active means inhibition above about 14%
# Numbers stand for hits; – = inactive; · = no result shown. An excerpt weighted towards active compounds, which were near 3.2% of everything screened.
SMILES,PRMT1 FP inh,HTRA1 inh,DAGLB inhibitor,LEDGF integ inh,mABHD4 FP,rCAG RNA binder,HTRA1 inh conf,others
CCc1sc2nc(SCC(=O)Nc3cc(C)on3)n(-c3cccc(OC)c3)c(=O)c2c1C,–,–,–,–,–,–,·,
O=C1C(Nc2ccc(O)cc2)=C/C(=N/S(=O)(=O)c2cccs2)c2ccccc21,–,64,37,55,73,–,74,DAGLB confirm=44;mABHD4 conf=81;IN multimer act=–;TRFRET interf=–;IN-LEDGF confirm=70
CCCCNC(=O)c1onc(CSc2cccc(Cl)c2)c1C(=O)O,–,–,–,–,–,–,·,
CCCOc1ccc(Oc2ccc(S(=O)(=O)N3CCN(C)CC3)cn2)cc1,–,–,–,–,–,–,·,
CC(=O)Oc1cc(C(=O)OCC(=O)N2CCc3ccccc3C2)cc(OC(C)=O)c1OC(C)=O,–,59,–,–,–,–,83,
O=C(COc1ccc(Cl)cc1)Nc1nc(-c2ccc(S(=O)(=O)N3CCOCC3)cc2)cs1,–,–,–,–,–,–,·,
CCc1ccc(S(=O)(=O)/N=C2\C=C(Nc3cccc(C(=O)O)c3)C(=O)c3ccccc32)cc1,–,70,47,47,65,81,66,DAGLB confirm=–;rCAG bind conf=76;dCAG dye counter=37;mABHD4 conf=84;IN multimer act=–;TRFRET interf=–;IN-LEDGF confirm=74
COc1cc(C(=S)N2CCN(c3cccc(Cl)c3)CC2)ccc1O,–,–,–,–,–,–,·,
Cc1nnc(N2C(=O)C(O)=C(C(=O)c3ccco3)C2c2cccc([N+](=O)[O-])c2)s1 (stereo unspecified),–,–,–,–,–,–,·,
CC(=O)NC(c1ccccc1)c1cc(Cl)c2cccnc2c1O (stereo unspecified),–,70,–,–,–,–,72,
O=C(c1ccccc1)c1ccc(O)c(O)c1O,–,68,–,22,39,–,79,mABHD4 conf=–;IN multimer act=–;TRFRET interf=–;IN-LEDGF confirm=42
O=C(COC(=O)c1cccc(F)c1)NCCC1=CCCCC1,–,–,–,–,–,–,·,
CNCc1ccccc1Sc1ccc(O)c(O)c1,65.7,62.4,–,14.5,35.4,–,57.0,mABHD4 conf=50.4;IN multimer act=–;TRFRET interf=–;IN-LEDGF confirm=–
CN(C)c1ccc(NC(=O)CSc2nnc(-c3ccco3)c(-c3ccco3)n2)cc1,–,–,–,–,–,–,·,
COc1cccc(NC(=O)CSc2nnc(-c3ccco3)c(-c3ccco3)n2)c1,47,39,–,25,46,61,–,mABHD4 conf=–;IN multimer act=–;TRFRET interf=–;IN-LEDGF confirm=39
Cc1nn(-c2ccccc2)c2nc(N)c(C#N)c(-c3ccc(O)c(O)c3)c12,–,74,–,–,–,–,76,
Cc1ccc(CC(C)(O)CC(C)(O)Cc2ccc(C)cc2)cc1 (stereo unspecified),–,–,–,–,–,–,·,
O=C(N/N=C/c1ccc(O)c(O)c1O)/C(=C/c1ccc([N+](=O)[O-])cc1)NC(=O)c1ccccc1,24,63,35,–,57,66,·,DAGLB confirm=–;rCAG bind conf=66;dCAG dye counter=32;mABHD4 conf=67
CC12CCC(C(=O)N(CC(O)CN3CCN(Cc4ccccc4)CC3)C1=O)C2(C)C (stereo unspecified),–,·,·,–,–,–,·,
CNc1ccc(Br)cc(C(=O)/C=C/c2ccc(OC)cc2OC)c1=O,–,50,–,13,36,–,–,mABHD4 conf=30;IN multimer act=–;TRFRET interf=–;IN-LEDGF confirm=–
FC(F)(F)c1nnc2ccc(Cl)nn12,–,–,–,–,–,–,·,
CCOc1ccccc1NC(=O)Cn1nc(-c2ccco2)ccc1=O,–,–,–,–,–,–,·,
Cc1ccc(NC(=O)C/C(N)=N/OC(=O)Nc2cccc(Cl)c2)cc1,–,–,–,–,–,–,·,
CCN(CC)c1ccc(C(=C2C=CC(=[N+](CC)CC)C=C2)c2ccc(N(CC)CC)cc2)cc1,–,83,53,–,110,–,86,DAGLB confirm=105;mABHD4 conf=125
NC(=O)CSc1nc2ccccc2n1Cc1ccccc1,–,–,–,–,–,–,·,
O=C1c2ccccc2C(=O)c2c1cccc2N1CCCC1,–,45,36,30,33,–,49,DAGLB confirm=39;mABHD4 conf=57;IN multimer act=–;TRFRET interf=–;IN-LEDGF confirm=–
NC(=O)c1ccc(NC(=O)Cn2c(=O)n(-c3ccccc3)c(=O)c3oc4ccccc4c32)cc1,–,–,–,–,–,–,·,
CCOC(=O)CC[C@@]1(C(=O)OCC)C[C@@H](CC(=O)NCc2cccc3ccccc23)C(=O)N2CCCC=C21,–,·,·,–,–,–,·,
COc1ccc(N=C2NC(=O)/C(=C\C=C\c3ccco3)S2)cc1,–,38,–,23,–,44,–,rCAG bind conf=–;dCAG dye counter=17;IN multimer act=16;TRFRET interf=–;IN-LEDGF confirm=55
O=C1Nc2ccccc2/C1=N\N=C\c1ccc(O)c(O)c1,32.7,49.4,–,44.6,47.6,–,78.0,mABHD4 conf=44.1;IN multimer act=37.1;TRFRET interf=–;IN-LEDGF confirm=81.3
